Test results as given in ChEMBL document CHEMBL1159129, “Novel amidino substituted 2-phenylbenzothiazoles: synthesis, antitumor evaluation in vitro and acute toxicity testing in vivo” (Bioorg Med Chem, 2010).

Tests used:
NCI-H460 = assay: Growth inhibition of human H460 cells after 72 hrs by MTT assay; format: functional, cell-based; conditions: NCI-H460, 72 h
In short: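 H460 lung carcinoma cells grown as monolayers in DMEM with 10% FBS, 2 mM glutamine, penicillin/streptomycin, 5% CO2, 37 °C. Seeded day 0 at 1-3 × 10^4 cells/mL. DMSO stocks (4 × 10^-2 M) were diluted in medium to five 10-fold concentrations, 10^-8 to 10^-4 M, for 72 h. MTT read-out, quadruplicate, three experiments. IC50 by linear regression of concentrations bracketing 50% growth.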

MOLT-4 = assay: Growth inhibition of human MOLT4 cells after 72 hrs by MTT assay; format: functional, cell-based; conditions: MOLT-4, 72 h
In short: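 MOLT-4 leukemia cells grown in suspension in RPMI with 10% FBS, 2 mM glutamine, penicillin/streptomycin, 5% CO2, 37 °C. Inoculated at 1-3 × 10^4 cells/mL. Compounds from 4 × 10^-2 M DMSO stock were tested at 10^-8 to 10^-4 M (10-fold steps) for 72 h, then MTT. Quadruplicates in three experiments. IC50 interpolated by linear regression around 50% growth; '>' highest concentration when not reached.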

MCF7 = assay: Growth inhibition of human MCF7 cells after 72 hrs by MTT assay; format: functional, cell-based; conditions: MCF7, 72 h
In short: (§1)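 Modified NCI protocol. Cells were plated on day 0 at 1-3 × 10^4 cells/mL according to doubling time. Agents were dissolved in DMSO (stock 4 × 10^-2 M) and serially diluted 10-fold in medium (10^-8–10^-4 M), with 72 h exposure. Viability by MTT (mitochondrial dehydrogenase). Four wells, three independent runs. IC50 from linear regression of the two concentrations flanking 50% growth.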

SW-620 = assay: Growth inhibition of human SW620 cells after 72 hrs by MTT assay; format: functional, cell-based; conditions: SW-620, 72 h; in short: as §1
HCT-116 = assay: Growth inhibition of human HCT116 cells after 72 hrs by MTT assay; format: functional, cell-based; conditions: HCT-116, 72 h; in short: as §1
[1] = Acute toxicity in po dosed BALB/c mouse; format: organism-based; conditions: in vivo
In short: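 Female nulliparous, non-pregnant BALB/c mice, 12 weeks old, housed singly; food withheld 3-4 h before and 1-2 h after dosing. Single gavage dose in physiological saline (sonicated 15 min at 69 °C just before use), 0.5 mL/25 g body mass. OECD 425 up-and-down procedure, one animal per 24 h, dose adjusted by prior outcome; LD50 by maximum likelihood (AOT425StatPgm), 95% confidence interval.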

IC50 (NCI-H460) [nM] | IC50 (MOLT-4) [nM] | IC50 (MCF7) [nM] | IC50 (SW-620) [nM] | IC50 (HCT-116) [nM] | Compound | LD50 [1] [mg/kg]
3000 | 2000 | 3000 | 2000 | 3000 | O=[N+]([O-])c1ccc2nc(-c3ccc(C4=NCCN4)cc3)sc2c1 | 
1000 | 1000 | 1000 | 2000 | 1000 | N=C(N)c1ccc(-c2nc3ccc([N+](=O)[O-])cc3s2)cc1 | 
2000 | 3000 | 1000 | 800 | 2000 | c1cc(-c2nc3ccc(C4=NCCN4)cc3s2)ccc1C1=NCCN1 | 
1000 | 2000 | 2000 | 2000 | 2000 | N=C(N)c1ccc2nc(-c3ccc([N+](=O)[O-])cc3)sc2c1 | 
78000 | > 100000 | 11000 | > 100000 | 64000 | N=C(N)c1ccc(-c2nc3ccc(C(=N)N)cc3s2)cc1 | 
4000 | 17000 | 11000 | 7000 | 8000 | O=[N+]([O-])c1ccc(-c2nc3ccc(C4=NCCN4)cc3s2)cc1 | 

Compound | IC50 (NCI-H460) [nM] | IC50 (MOLT-4) [nM] | IC50 (MCF7) [nM] | IC50 (SW-620) [nM] | IC50 (HCT-116) [nM] | LD50 [1] [mg/kg]
Cl.Nc1ccc(-c2nc3ccc(C4=NCCN4)cc3s2)cc1 | 400 | 1000 | 1700 | 700 | 1000 | 696
Cl.N=C(N)c1ccc2nc(-c3ccc(N)cc3)sc2c1 | 4000 | 3000 | 9000 | 7000 | 10000 | 67.3
Cl.N=C(N)c1ccc(-c2nc3ccc(N)cc3s2)cc1 | 200 | 2000 | 200 | 4000 | 3000 | 250
Cl.Nc1ccc2nc(-c3ccc(C4=NCCN4)cc3)sc2c1 | 300 | 1000 | 1000 | 300 | 1000 | 250
